# Assay results pooled from the literature.
# Compare with care: the assays were run in different laboratories.
# Target: Vascular endothelial growth factor receptor 3 (FLT4, Homo sapiens, UniProt P35916)
SMILES,observed,mode,technique,tested at,endpoint,value
Cc1cc(NC(=O)c2cccc(S(F)(F)(F)(F)F)c2)cc(-n2ccn3nc(-c4cccnc4)cc23)c1,cell-free assay,,competition with immobilised ligand,1 µM,remaining binding,82.3%
CC[C@H](CO)Nc1nc(NCc2ccccc2)c2ncn(C(C)C)c2n1,cell-free assay,,,0.5 µM,remaining signal,94%
CNC(=O)c1cc2c(Oc3ccc(NC(=O)C4(C(=O)Nc5ccc(F)cc5)CC4)cc3)ccnc2cc1OC,enzyme activity,inhibitor,radiometric,1 µM,inhibition,102%
CNC(=O)c1cc(Oc2ccc(NC(=O)Nc3ccc(Cl)c(C(F)(F)F)c3)cc2)ccn1,cell-free assay,,,0.5 µM,remaining signal,43%
CC/C(=N\NC(=O)NCc1cccc(O)c1)c1ccc(O)c(C)c1O,enzyme activity,inhibitor,,0.1 µM,inhibition,6.1%
N#CC1(c2ccccn2)CCN(Cc2cc(C(=O)N3CCCC3)c(=O)n3ccccc23)CC1,cell-free assay,,competition with immobilised ligand,1 µM,remaining binding,86%
Cc1sc(C(=O)NC2COC2)cc1-n1cc(NC(=O)Nc2c(F)cccc2Cl)cn1,enzyme activity,inhibitor,,10 µM,remaining activity,79.2%
Cc1cnc(NC2CCOCC2)nc1-n1cnc(C(=O)NC(CN)c2cc(F)cc(Cl)c2)c1 (centres unmarked),enzyme activity,inhibitor,radiometric,1 µM,remaining activity,107%
O=C(Nc1cnn(-c2csc(C(=O)NC3COC3)c2)c1)Nc1ccccc1Cl,enzyme activity,inhibitor,,5 µM,remaining activity,93.5%
O=C1NC(=O)c2cc(Nc3ccc(F)cc3)c(Nc3ccc(F)cc3)cc21,cell-free assay,,,0.5 µM,remaining signal,102%
CC(C)(O)c1cncc(-c2nc3ccc(F)cc3n2C2CC2)c1,cell-free assay,,competition with immobilised ligand,1 µM,remaining binding,100%
Nc1ncnc2occ(-c3ccc(NC(=O)Nc4cc(C(F)(F)F)ccc4F)cc3)c12,cell-free assay,,,20 µM,remaining signal,0%
O=C(O)[C@H]1[C@H](Cn2nnc3ccccc3c2=O)CC[C@@H]1C(=O)c1ccc(OCCC2CCOCC2)cc1,cell-free assay,,competition with immobilised ligand,1 µM,remaining binding,81%
CC(C)(C)c1nc2c(s1)c1nc(N)ncc1c1ccc(NS(=O)(=O)c3c(F)cccc3F)c(F)c12,enzyme activity,inhibitor,radiometric,1 µM,remaining activity,76%
COc1cc2ncnc(Nc3ccc(Oc4ccccc4)c(C)c3C)c2cc1OC,enzyme activity,inhibitor,,1 µM,inhibition,12%
N#CCCc1ccc2c(c1)-c1[nH]c3ccc([N+](=O)[O-])cc3c1CC(=O)N2,cell-free assay,,,0.5 µM,remaining signal,66.5%
CC(=O)C1=C(C)N(c2cccc(C(F)(F)F)c2)C(=O)N[C@@H]1c1ccc(C#N)nc1,cell-free assay,,competition with immobilised ligand,1 µM,remaining binding,100%
Cc1ccc(C(=O)NCc2ccsc2)cc1C#Cc1cn(C(C)C)c2ncnc(N)c12,enzyme activity,inhibitor,,1 µM,activity vs control,-1%
CC(=O)N1CCC(c2ccc(C(=O)NC(=N)N)cc2C(F)(F)F)CC1,cell-free assay,,competition with immobilised ligand,1 µM,remaining binding,89%
Cc1cc(NC(=O)c2cccc3cc(-c4cccc5[nH]nc(N)c45)ccc23)ccc1F,enzyme activity,inhibitor,,0.1 µM,activity vs control,1%
